Experiments:
K562 = assay: Antiproliferative activity against human K562 cells assessed as reduction in cell viability after 48 hrs by MTT assay; assay type: functional, cell-based; details: K562, 48 h
HEL = assay: Antiproliferative activity against HEL cells harboring JAK2 V617F mutant assessed as reduction in cell viability after 48 hrs by MTT assay; assay type: functional, cell-based; details: Homo sapiens
Histone deacetylase = assay: Inhibition of HDAC in human HeLa nuclear extract using Boc-Lys(acetyl)-AMC as substrate preincubated for 5 mins followed by substrate addition and measured after 30 mins by fluorescence assay; assay type: cell-based
[1] = target: Tyrosine-protein kinase JAK1 (Homo sapiens, UniProt P23458); assay: Inhibition of recombinant human JAK1 using Ulight-CAGAGAIETDKEYYTVKD as substrate measured after 60 mins by LANCE assay
Chain of Tyrosine-protein kinase JAK1 (P23458 whole entry): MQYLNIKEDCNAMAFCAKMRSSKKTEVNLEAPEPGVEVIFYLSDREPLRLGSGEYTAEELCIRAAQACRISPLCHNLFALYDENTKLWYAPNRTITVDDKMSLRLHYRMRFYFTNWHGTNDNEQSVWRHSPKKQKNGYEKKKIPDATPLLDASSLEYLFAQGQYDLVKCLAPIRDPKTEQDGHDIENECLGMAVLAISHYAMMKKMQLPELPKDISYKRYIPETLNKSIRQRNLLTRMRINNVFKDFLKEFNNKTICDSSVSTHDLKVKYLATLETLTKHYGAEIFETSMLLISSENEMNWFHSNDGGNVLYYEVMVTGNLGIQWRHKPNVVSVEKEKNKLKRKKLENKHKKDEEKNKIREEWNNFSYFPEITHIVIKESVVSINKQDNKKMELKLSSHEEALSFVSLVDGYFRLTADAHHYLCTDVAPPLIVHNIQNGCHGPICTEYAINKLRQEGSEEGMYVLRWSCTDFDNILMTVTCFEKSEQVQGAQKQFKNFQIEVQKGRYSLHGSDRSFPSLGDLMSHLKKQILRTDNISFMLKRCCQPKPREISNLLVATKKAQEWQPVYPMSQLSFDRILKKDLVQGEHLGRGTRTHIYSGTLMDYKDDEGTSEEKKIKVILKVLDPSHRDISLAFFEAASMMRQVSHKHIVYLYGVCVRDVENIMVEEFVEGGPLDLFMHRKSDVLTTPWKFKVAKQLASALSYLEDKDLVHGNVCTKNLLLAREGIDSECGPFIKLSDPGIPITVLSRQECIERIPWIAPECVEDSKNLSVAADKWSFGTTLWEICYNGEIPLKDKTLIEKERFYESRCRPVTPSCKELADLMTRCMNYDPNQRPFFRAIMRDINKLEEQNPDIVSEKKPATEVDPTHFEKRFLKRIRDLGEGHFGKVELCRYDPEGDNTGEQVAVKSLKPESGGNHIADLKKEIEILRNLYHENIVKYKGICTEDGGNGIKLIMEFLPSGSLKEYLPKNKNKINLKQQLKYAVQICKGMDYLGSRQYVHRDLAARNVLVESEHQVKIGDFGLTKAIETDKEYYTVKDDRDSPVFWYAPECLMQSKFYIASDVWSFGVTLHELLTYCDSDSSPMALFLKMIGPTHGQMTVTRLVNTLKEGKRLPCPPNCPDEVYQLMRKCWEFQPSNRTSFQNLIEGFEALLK
Summary of the method: (§1)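 Human recombinant JAK enzyme assays run by a contract lab. IC50 was taken from a non-linear curve fit, with all parameters allowed to float. Assays were run in replicate (n>2) and reported as mean ± SD.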

[2] = target: T1, Tyrosine-protein kinase JAK3 (Homo sapiens, UniProt P52333); assay: Inhibition of recombinant human JAK3 using Ulight-CAGAGAIETDKEYYTVKD as substrate measured after 60 mins by LANCE assay
T1 sequence (P52333 whole entry): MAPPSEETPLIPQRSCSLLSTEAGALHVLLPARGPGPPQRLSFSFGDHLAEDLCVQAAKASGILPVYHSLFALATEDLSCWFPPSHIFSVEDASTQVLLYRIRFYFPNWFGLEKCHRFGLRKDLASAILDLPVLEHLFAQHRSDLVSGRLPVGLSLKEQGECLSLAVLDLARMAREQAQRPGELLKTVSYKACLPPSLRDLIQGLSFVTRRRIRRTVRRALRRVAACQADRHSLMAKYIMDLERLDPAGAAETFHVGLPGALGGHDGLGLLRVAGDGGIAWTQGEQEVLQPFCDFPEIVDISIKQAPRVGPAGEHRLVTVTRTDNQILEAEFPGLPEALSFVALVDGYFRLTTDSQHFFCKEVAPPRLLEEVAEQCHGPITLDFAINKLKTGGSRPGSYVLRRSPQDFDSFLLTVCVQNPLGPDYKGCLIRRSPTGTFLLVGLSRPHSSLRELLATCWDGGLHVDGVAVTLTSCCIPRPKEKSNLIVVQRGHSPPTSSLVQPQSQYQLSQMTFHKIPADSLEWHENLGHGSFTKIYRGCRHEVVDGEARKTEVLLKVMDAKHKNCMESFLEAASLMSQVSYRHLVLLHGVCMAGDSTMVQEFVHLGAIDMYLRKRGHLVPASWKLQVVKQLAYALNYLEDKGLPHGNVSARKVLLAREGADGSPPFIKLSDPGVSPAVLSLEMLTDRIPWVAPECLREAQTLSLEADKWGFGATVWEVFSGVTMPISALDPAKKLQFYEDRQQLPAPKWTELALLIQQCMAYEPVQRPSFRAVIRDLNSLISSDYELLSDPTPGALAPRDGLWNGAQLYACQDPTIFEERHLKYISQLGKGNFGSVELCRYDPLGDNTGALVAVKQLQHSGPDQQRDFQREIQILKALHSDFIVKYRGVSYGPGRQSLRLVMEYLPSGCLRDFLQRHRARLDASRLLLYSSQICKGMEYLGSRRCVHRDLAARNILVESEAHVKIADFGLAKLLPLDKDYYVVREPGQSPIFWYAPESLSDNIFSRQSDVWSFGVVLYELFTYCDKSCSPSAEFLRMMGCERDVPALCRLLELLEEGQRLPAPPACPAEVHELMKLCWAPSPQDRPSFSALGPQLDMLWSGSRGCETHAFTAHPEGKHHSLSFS

[3] = target: Non-receptor tyrosine-protein kinase TYK2 (Homo sapiens, UniProt P29597); assay: Inhibition of recombinant human TYK2 using Ulight-CAGAGAIETDKEYYTVKD as substrate measured after 60 mins by LANCE assay; summary of the method: as §1
Chain of Non-receptor tyrosine-protein kinase TYK2 (P29597 whole entry): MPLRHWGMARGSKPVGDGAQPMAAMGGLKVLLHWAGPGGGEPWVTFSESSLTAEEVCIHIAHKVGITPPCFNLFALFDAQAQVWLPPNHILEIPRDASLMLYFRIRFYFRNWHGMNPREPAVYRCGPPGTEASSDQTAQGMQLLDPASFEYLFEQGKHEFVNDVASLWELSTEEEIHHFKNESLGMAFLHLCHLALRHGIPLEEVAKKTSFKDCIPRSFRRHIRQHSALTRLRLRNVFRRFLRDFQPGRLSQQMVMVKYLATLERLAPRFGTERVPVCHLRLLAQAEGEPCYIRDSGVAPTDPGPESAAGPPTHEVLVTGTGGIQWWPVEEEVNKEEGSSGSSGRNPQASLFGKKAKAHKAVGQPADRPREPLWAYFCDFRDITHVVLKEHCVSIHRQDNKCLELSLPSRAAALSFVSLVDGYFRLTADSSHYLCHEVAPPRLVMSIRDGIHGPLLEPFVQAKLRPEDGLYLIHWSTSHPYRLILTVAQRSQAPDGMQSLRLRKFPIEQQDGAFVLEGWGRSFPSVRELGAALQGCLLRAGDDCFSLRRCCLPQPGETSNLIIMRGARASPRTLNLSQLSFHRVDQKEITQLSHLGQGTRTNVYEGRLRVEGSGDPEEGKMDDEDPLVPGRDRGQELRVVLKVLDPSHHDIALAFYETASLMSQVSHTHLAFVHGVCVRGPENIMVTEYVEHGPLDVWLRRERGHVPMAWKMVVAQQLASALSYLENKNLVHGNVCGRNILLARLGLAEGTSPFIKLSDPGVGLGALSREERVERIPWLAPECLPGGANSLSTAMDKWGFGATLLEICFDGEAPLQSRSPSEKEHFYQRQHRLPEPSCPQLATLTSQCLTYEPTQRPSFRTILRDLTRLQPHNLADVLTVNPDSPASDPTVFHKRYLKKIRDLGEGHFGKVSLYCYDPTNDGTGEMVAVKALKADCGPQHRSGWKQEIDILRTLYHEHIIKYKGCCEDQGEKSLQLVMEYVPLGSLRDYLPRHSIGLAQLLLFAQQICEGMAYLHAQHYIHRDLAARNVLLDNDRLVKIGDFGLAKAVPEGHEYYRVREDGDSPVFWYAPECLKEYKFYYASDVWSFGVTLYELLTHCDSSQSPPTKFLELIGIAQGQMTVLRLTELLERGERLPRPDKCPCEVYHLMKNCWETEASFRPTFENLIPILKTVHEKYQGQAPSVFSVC

MOLT-4 = assay: Antiproliferative activity against human MOLT4 cells assessed as reduction in cell viability after 48 hrs by MTT assay; assay type: functional, cell-based; details: MOLT-4, 48 h
Summary of the method: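 Cells kept in RPMI1640 with 10% FBS at 37 °C, 5% CO2. Seeded and grown for 12 h, then exposed to a range of compound concentrations for 48 h. 0.5% MTT added for 4 h, formazan dissolved in DMSO, absorbance read at 570 nm.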

Jurkat = assay: Antiproliferative activity against human Jurkat cells assessed as reduction in cell viability after 48 hrs by MTT assay; assay type: functional, cell-based
[4] = target: Tyrosine-protein kinase JAK2 (Homo sapiens, UniProt O60674); assay: Inhibition of recombinant human JAK2 using Ulight-CAGAGAIETDKEYYTVKD as substrate measured after 60 mins by LANCE assay
Chain of Tyrosine-protein kinase JAK2 (O60674 whole entry): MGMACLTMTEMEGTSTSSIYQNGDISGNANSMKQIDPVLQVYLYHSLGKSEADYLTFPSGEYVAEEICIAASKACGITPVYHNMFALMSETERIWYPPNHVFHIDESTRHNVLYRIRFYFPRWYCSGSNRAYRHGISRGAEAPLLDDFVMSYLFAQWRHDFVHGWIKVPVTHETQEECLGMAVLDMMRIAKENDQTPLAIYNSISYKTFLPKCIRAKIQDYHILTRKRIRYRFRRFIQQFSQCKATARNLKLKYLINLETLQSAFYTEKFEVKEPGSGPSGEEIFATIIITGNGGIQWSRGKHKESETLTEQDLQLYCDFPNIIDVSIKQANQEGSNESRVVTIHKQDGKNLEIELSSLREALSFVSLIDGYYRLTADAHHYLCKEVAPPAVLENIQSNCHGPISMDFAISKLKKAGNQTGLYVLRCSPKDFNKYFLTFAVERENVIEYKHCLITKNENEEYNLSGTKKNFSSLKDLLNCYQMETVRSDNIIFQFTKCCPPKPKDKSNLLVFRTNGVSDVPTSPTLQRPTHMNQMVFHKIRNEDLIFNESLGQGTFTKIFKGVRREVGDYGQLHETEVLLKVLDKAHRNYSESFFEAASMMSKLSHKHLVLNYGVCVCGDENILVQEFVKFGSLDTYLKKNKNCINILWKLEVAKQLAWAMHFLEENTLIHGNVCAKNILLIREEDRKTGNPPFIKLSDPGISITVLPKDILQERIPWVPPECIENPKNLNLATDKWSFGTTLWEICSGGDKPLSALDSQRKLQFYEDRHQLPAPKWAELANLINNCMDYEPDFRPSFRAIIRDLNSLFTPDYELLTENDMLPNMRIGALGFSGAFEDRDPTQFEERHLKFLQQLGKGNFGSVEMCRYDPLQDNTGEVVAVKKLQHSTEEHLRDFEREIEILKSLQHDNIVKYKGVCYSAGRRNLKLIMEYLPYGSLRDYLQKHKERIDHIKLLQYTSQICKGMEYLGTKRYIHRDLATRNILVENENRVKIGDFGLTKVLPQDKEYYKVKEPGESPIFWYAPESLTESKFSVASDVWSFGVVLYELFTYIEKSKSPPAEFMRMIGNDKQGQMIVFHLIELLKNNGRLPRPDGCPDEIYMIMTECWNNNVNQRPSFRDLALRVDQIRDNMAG

[5] = target: Histone deacetylase (Homo sapiens) (UniProt Q13547+O15379+Q9UBN7+Q92769+Q9UQL6+Q8WUI4+Q9BY41+Q96DB2+P56524+Q9UKV0+Q969S8); assay: Potency index, ratio of SAHA IC50 to test compound IC50 for inhibition of HDAC in human HeLa cell nuclear extract; assay type: cell-based
Summary of the method: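 HeLa cell nuclear extract was incubated with serial concentrations of compound for 5 min at 37 °C. Boc-Lys(acetyl)-AMC substrate was added for 30 min at 37 °C, then developer containing trypsin and TSA for 20 min. Fluorescence was read at ex 390/em 460 nm against control wells.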

Histone deacetylase 2 = Histone deacetylase 2 (Homo sapiens, UniProt Q92769); assay: Inhibition of HDAC2 (unknown origin) using Boc-Lys(acetyl)-AMC as substrate preincubated for 5 mins followed by substrate addition and measured after 30 mins by fluorescence assay
Chain of Histone deacetylase 2 (Q92769 whole entry): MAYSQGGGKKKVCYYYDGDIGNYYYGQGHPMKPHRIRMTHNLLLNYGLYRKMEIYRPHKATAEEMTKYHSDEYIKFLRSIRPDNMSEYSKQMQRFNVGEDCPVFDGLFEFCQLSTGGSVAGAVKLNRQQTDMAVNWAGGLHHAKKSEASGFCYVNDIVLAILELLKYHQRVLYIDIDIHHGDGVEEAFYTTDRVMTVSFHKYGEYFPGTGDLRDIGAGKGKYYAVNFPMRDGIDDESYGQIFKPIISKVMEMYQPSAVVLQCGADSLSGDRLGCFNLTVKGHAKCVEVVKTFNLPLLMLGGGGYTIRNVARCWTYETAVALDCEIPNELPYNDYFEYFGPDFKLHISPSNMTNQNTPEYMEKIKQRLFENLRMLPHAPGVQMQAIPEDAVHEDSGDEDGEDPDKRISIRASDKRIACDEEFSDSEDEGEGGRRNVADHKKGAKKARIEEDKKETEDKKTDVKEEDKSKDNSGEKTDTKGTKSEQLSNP

[6] = target: T2, Protein deacetylase HDAC6 (Homo sapiens, UniProt Q9UBN7); assay: Inhibition of HDAC6 (unknown origin) using Boc-Lys(acetyl)-AMC as substrate preincubated for 5 mins followed by substrate addition and measured after 30 mins by fluorescence assay
T2 sequence (Q9UBN7 whole entry): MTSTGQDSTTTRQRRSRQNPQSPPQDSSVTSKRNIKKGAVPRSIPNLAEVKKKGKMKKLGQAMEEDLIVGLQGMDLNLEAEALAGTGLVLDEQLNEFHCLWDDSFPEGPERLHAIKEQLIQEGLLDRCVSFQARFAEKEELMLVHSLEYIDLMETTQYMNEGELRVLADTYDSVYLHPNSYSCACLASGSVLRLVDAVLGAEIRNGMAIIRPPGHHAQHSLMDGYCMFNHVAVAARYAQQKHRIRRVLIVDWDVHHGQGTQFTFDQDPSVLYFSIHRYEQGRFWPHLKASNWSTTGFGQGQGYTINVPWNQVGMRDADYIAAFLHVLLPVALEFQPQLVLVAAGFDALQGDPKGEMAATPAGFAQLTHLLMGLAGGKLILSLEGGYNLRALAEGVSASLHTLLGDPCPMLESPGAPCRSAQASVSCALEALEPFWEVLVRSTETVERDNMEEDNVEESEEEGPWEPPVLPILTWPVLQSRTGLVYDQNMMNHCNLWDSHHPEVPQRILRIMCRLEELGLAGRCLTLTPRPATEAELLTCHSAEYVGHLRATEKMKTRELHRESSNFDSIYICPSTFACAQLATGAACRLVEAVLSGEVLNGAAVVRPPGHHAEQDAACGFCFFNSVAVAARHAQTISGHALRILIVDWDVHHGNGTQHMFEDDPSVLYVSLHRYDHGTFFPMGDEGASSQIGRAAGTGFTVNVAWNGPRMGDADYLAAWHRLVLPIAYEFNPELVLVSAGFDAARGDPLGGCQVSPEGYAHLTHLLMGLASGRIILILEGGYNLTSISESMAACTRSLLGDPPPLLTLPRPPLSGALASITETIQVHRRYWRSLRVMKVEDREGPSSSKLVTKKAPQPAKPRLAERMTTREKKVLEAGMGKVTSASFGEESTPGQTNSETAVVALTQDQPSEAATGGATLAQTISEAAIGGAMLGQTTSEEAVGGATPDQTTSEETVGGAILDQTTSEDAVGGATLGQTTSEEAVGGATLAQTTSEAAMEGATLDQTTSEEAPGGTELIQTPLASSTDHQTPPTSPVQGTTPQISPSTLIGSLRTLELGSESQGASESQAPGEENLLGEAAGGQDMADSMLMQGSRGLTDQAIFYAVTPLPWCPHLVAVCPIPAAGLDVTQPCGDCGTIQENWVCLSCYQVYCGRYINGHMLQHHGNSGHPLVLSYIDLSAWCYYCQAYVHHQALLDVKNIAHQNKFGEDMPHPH

Histone deacetylase 8 = target: T3, Histone deacetylase 8 (Homo sapiens, UniProt Q9BY41); assay: Inhibition of HDAC8 (unknown origin) using Boc-Lys(trifluoroacetyl)-AMC as substrate preincubated for 5 mins followed by substrate addition and measured after 30 mins by fluorescence assay
T3 sequence (Q9BY41 whole entry): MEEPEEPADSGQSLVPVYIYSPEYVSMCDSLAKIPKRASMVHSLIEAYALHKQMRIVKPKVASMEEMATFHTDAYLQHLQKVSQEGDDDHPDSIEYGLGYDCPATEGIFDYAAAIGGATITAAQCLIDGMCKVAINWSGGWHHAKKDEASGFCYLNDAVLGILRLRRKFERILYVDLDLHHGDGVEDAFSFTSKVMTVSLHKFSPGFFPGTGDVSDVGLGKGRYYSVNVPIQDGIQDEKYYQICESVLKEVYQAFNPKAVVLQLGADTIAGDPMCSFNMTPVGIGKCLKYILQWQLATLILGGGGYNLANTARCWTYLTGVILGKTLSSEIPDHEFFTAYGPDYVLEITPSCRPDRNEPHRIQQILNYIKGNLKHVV

## O=C(CCCCCCn1cc(Nc2ncc(Cl)c(NC3CC3)n2)cn1)NO
K562
  IC50: 380 nM
HEL
  IC50: 80 nM
Histone deacetylase
  IC50: 0.013 µM
[1]
  IC50: 14 nM
[2]
  IC50: 2 nM
[3]
  IC50: 12 nM
MOLT-4
  IC50: 150 nM
Jurkat
  IC50: 50 nM

## O=C(CCCCCCn1cc(Nc2nccc(Nc3ccc(F)cc3)n2)cn1)NO
[4]
  IC50: > 100 nM
Histone deacetylase
  IC50: 0.018 µM

## O=C(CCCCCCn1cc(Nc2ncc(F)c(Nc3ccc(F)cc3)n2)cn1)NO
[4]
  IC50: > 100 nM
Histone deacetylase
  IC50: 0.003 µM
[5]
  Ratio IC50: > 50

## CNc1nc(Nc2cnn(CCCCCCC(=O)NO)c2)ncc1C(F)(F)F
[4]
  IC50: 85 nM
Histone deacetylase
  IC50: 0.037 µM

## O=C(CCCCCCn1cc(Nc2ncc(C(F)(F)F)c(Nc3ccc(F)cc3)n2)cn1)NO
K562
  IC50: 480 nM
HEL
  IC50: 420 nM
[4]
  IC50: > 100 nM
Histone deacetylase
  IC50: 0.041 µM
MOLT-4
  IC50: 240 nM

## O=C(CCCCCCn1cc(Nc2ncc(Cl)c(N3CCOCC3)n2)cn1)NO
K562
  IC50: 910 nM
HEL
  IC50: 470 nM
[4]
  IC50: 20 nM
Histone deacetylase
  IC50: 0.037 µM
MOLT-4
  IC50: 320 nM
Jurkat
  IC50: 170 nM

## O=C(CCCCCn1cc(Nc2ncc(Cl)c(Nc3ccc(F)cc3)n2)cn1)NO
K562
  IC50: 420 nM
HEL
  IC50: 150 nM
[4]
  IC50: 5 nM
Histone deacetylase
  IC50: 0.026 µM
MOLT-4
  IC50: 120 nM
Jurkat
  IC50: 60 nM

## O=C(CCCCn1cc(Nc2ncc(Cl)c(Nc3ccc(F)cc3)n2)cn1)NO
[4]
  IC50: 46 nM
Histone deacetylase
  IC50: 0.569 µM
Histone deacetylase 2
  IC50: 1400 nM
[6]
  IC50: 310 nM
Histone deacetylase 8
  IC50: 5.1 µM

## O=C(CCCCCCn1cc(Nc2ncc(Cl)c(N3CCCCC3)n2)cn1)NO
[4]
  IC50: 50 nM
Histone deacetylase
  IC50: 0.04 µM
[1]
  IC50: 30 nM
[2]
  IC50: 3.7 nM
[3]
  IC50: 60 nM

## O=C(CCCCCCCn1cc(Nc2ncc(Cl)c(Nc3ccc(F)cc3)n2)cn1)NO
[4]
  IC50: 61 nM
Histone deacetylase
  IC50: 0.038 µM
Histone deacetylase 2
  IC50: 430 nM
[6]
  IC50: 300 nM
Histone deacetylase 8
  IC50: 1.7 µM

## O=C(/C=C/c1ccc(Cn2cc(Nc3ncc(Cl)c(Nc4ccc(F)cc4)n3)cn2)cc1)NO
K562
  IC50: 1030 nM
HEL
  IC50: 600 nM
[4]
  IC50: 43 nM
Histone deacetylase
  IC50: 0.144 µM
Histone deacetylase 2
  IC50: 1000 nM
[6]
  IC50: 63 nM
Histone deacetylase 8
  IC50: 14.1 µM
MOLT-4
  IC50: 330 nM
Jurkat
  IC50: 150 nM

## O=C(CCCCCCn1cc(Nc2ncc(Cl)c(Nc3ccccc3)n2)cn1)NO
K562
  IC50: 420 nM
HEL
  IC50: 180 nM
[4]
  IC50: 12 nM
Histone deacetylase
  IC50: 0.019 µM
MOLT-4
  IC50: 160 nM
Jurkat
  IC50: 90 nM

## CCCNc1nc(Nc2cnn(CCCCCCC(=O)NO)c2)ncc1Cl
[4]
  IC50: 30 nM
Histone deacetylase
  IC50: 0.026 µM

## O=C(CCCn1cc(Nc2ncc(Cl)c(Nc3ccc(F)cc3)n2)cn1)NO
[4]
  IC50: 10 nM
Histone deacetylase
  IC50: > 10 µM

## O=C(CCn1cc(Nc2ncc(Cl)c(Nc3ccc(F)cc3)n2)cn1)NO
[4]
  IC50: 22 nM
Histone deacetylase
  IC50: > 10 µM

## O=C(CCCCCn1cc(Nc2ncc(Cl)c(Nc3ccccc3Cl)n2)cn1)NO
K562
  IC50: 1810 nM
HEL
  IC50: 430 nM
[4]
  IC50: 18 nM
Histone deacetylase
  IC50: 0.018 µM
MOLT-4
  IC50: 630 nM
Jurkat
  IC50: 310 nM

## O=C(NO)c1ccc(Cn2cc(Nc3ncc(Cl)c(Nc4ccc(F)cc4)n3)cn2)cc1
[4]
  IC50: 21 nM
Histone deacetylase
  IC50: 0.062 µM
Histone deacetylase 2
  IC50: 730 nM
[6]
  IC50: 13 nM
Histone deacetylase 8
  IC50: 0.12 µM

## CNc1nc(Nc2cnn(CCCCCC(=O)NO)c2)ncc1Cl
[4]
  IC50: 36 nM
Histone deacetylase
  IC50: 0.104 µM

## O=C(CCCCCCn1cc(Nc2ncc(Cl)c(Nc3ccccc3Cl)n2)cn1)NO
K562
  IC50: 860 nM
HEL
  IC50: 340 nM
[4]
  IC50: 46 nM
Histone deacetylase
  IC50: 0.01 µM
MOLT-4
  IC50: 510 nM
Jurkat
  IC50: 250 nM

## O=C(CCCCCn1cc(Nc2ncc(Cl)c(Nc3cccc(Cl)c3)n2)cn1)NO
K562
  IC50: 580 nM
HEL
  IC50: 80 nM
[4]
  IC50: 7 nM
Histone deacetylase
  IC50: 0.004 µM
MOLT-4
  IC50: 80 nM
Jurkat
  IC50: 50 nM
